Experimental data reported in ChEMBL document CHEMBL4373711, “Development of 3,5-Dinitrophenyl-Containing 1,2,4-Triazoles and Their Trifluoromethyl Analogues as Highly Efficient Antitubercular Agents Inhibiting Decaprenylphosphoryl-β-d-ribofuranose 2'-Oxidase” (J Med Chem, 2019).
≈ marks a conversion by molar mass, not a printed value. Calls of active or inactive are those of the source. The rule behind the calls is not given here.

Legend:
[1] = system: A-431; assay: Cytotoxicity against human A431 cells assessed as reduction in cell viability after 48 hrs by CellTiter 96 aqueous one solution assay; assay type: cell-based; settings: A-431, 48 h
[2] = system: Mycobacterium avium; assay: Antimycobacterial activity against Mycobacterium avium CNCTC My 330/88 after 21 days; assay type: functional; settings: CNCTC My 330/88, 504 h
Procedure, shortened: (§1)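 M. avium was tested by microdilution in Šula's semisynthetic medium, with compounds dissolved in DMSO and serially diluted from 1000 down to 1. Inoculum was a 1.0 McFarland suspension diluted 10-5. Plates were incubated at 37 °C and read at 14 and 21 days. […] Isoniazid and rifampicin served as standards.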

[3] = system: Staphylococcus epidermidis; assay: Antibacterial activity against Staphylococcus epidermidis at highest concentration measured after 24 to 48 hrs by alamar blue dye based broth microdilution assay; assay type: functional, organism-based
[4] = system: Mycobacterium avium; assay: Antimycobacterial activity against Mycobacterium avium CNCTC My 330/88 after 14 days; assay type: functional; settings: CNCTC My 330/88, 336 h; procedure, shortened: as §1
[5] = system: Mycobacterium tuberculosis; assay: Antimycobacterial activity against XDR Mycobacterium tuberculosis Praha 131 after 14 days; assay type: functional; settings: Praha 131, 336 h
Procedure, shortened: (§2)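 M. tuberculosis strains (H37Rv and clinical MDR/XDR isolates) tested by microdilution in Šula's semisynthetic medium. Compounds were dissolved in DMSO and tested at 32 to 0.03 µM in twofold steps. Inoculum was a 1.0 McFarland suspension diluted 10-3. Plates were incubated at 37 °C and read at 14 and 21 days.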

[6] = system: Mycobacterium tuberculosis; assay: Antimycobacterial activity against XDR Mycobacterium tuberculosis Praha 131 after 21 days; assay type: functional; settings: Praha 131, 504 h; procedure, shortened: as §2
[7] = system: Mycobacterium kansasii; assay: Antimycobacterial activity against Mycobacterium kansasii 6509/96 after 7 days; assay type: functional; settings: 6509/96, 168 h
Procedure, shortened: (§3)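 Microdilution in Šula's semisynthetic medium; compounds in DMSO at 32–0.03 µM. Inoculum from 1.0 McFarland suspension diluted 10-4. […] Isoniazid and rifampicin as reference drugs.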

[8] = system: Escherichia coli; assay: Antibacterial activity against Escherichia coli ATCC 25922 CCM 3954 at highest concentration measured after 24 to 48 hrs by alamar blue dye based broth microdilution assay; assay type: functional, organism-based
[9] = system: Lichtheimia corymbifera; assay: Antifungal activity against Lichtheimia corymbifera CCM 8077 at highest concentration measured after 24 to 48 hrs by alamar blue dye based broth microdilution assay; assay type: functional, organism-based
[10] = system: Candida parapsilosis; assay: Antifungal activity against Candida parapsilosis ATCC 22019 CCM 8260 at highest concentration measured after 24 to 48 hrs by alamar blue dye based broth microdilution assay; assay type: functional, organism-based
[11] = system: Candida albicans; assay: Antifungal activity against Candida albicans ATCC 24433 CCM 8320 at highest concentration measured after 24 to 48 hrs by alamar blue dye based broth microdilution assay; assay type: functional, organism-based
[12] = Cytotoxicity against human HepG2 cells assessed as cell viability at 30 uM after 48 hrs by CellTiter 96 aqueous one solution assay relative to control; assay type: cell-based; settings: read-out: Activity
Procedure, shortened: (§4)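 HepG2 (DMEM, 10% FBS, 1 mM pyruvate) or A431 (DMEM, 10% FBS) seeded 10,000 cells/well, 24 h at 37 °C, 5% CO2, then 30 µM compound for 48 h. MTS reagent 60 min, absorbance 490 nm, background subtracted; 0.1% DMSO vehicle = 100%, 10% SDS = 0% viability.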

[13] = system: Mycobacterium kansasii; assay: Antimycobacterial activity against Mycobacterium kansasii 6509/96 after 14 days; assay type: functional; settings: 6509/96, 336 h; procedure, shortened: as §3
[14] = system: Mycobacterium kansasii; assay: Antimycobacterial activity against Mycobacterium kansasii CNCTC My 235/80 after 21 days; assay type: functional; settings: CNCTC My 235/80, 504 h; procedure, shortened: as §3
[15] = Cytotoxicity against human A431 cells assessed as cell viability at 30 uM after 48 hrs by CellTiter 96 aqueous one solution assay relative to control; assay type: cell-based, A-431; settings: read-out: Activity; procedure, shortened: as §4
[16] = system: Aspergillus flavus; assay: Antifungal activity against Aspergillus flavus CCM 8363 at highest concentration measured after 24 to 48 hrs by alamar blue dye based broth microdilution assay; assay type: functional, organism-based
[17] = system: Staphylococcus aureus; assay: Antibacterial activity against Staphylococcus aureus subsp. aureus ATCC 29213 CCM 4223 at highest concentration measured after 24 to 48 hrs by alamar blue dye based broth microdilution assay; assay type: functional, organism-based
[18] = system: Enterococcus faecalis; assay: Antibacterial activity against Enterococcus faecalis ATCC 29212 CCM 4224 at highest concentration measured after 24 to 48 hrs by alamar blue dye based broth microdilution assay; assay type: functional, organism-based
[19] = system: HepG2; assay: Cytotoxicity against human HepG2 cells assessed as reduction in cell viability after 48 hrs by CellTiter 96 aqueous one solution assay; assay type: cell-based; settings: HepG2, 48 h
[20] = system: Staphylococcus aureus; assay: Antibacterial activity against methicillin-resistant Staphylococcus aureus subsp. aureus ATCC 43300 CCM 4750 at highest concentration measured after 24 to 48 hrs by alamar blue dye based broth microdilution assay; assay type: functional, organism-based
[21] = system: Mycobacterium kansasii; assay: Antimycobacterial activity against Mycobacterium kansasii CNCTC My 235/80 after 7 days; assay type: functional; settings: CNCTC My 235/80, 168 h; procedure, shortened: as §3
[22] = system: Pichia kudriavzevii; assay: Antifungal activity against Candida krusei ATCC 6258 CCM8271 at highest concentration measured after 24 to 48 hrs by alamar blue dye based broth microdilution assay; assay type: functional, organism-based
[23] = system: Serratia marcescens; assay: Antibacterial activity against Serratia marcescens at highest concentration measured after 24 to 48 hrs by alamar blue dye based broth microdilution assay; assay type: functional, organism-based
[24] = system: Trichophyton interdigitale; assay: Antifungal activity against Trichophyton interdigitale ATCC 9533 CCM 8377 at highest concentration measured after 72 to 120 hrs by alamar blue dye based broth microdilution assay; assay type: functional
[25] = system: Mycobacterium kansasii; assay: Antimycobacterial activity against Mycobacterium kansasii 6509/96 after 21 days; assay type: functional; settings: 6509/96, 504 h; procedure, shortened: as §3
[26] = system: Mycobacterium tuberculosis; assay: Antimycobacterial activity against Mycobacterium tuberculosis H37Rv CNCTC My 331/88 after 14 days; assay type: functional; settings: H37Rv CNCTC My 331/88, 336 h; procedure, shortened: as §2
[27] = system: Mycobacterium tuberculosis; assay: Antimycobacterial activity against Mycobacterium tuberculosis H37Rv CNCTC My 331/88 after 21 days; assay type: functional; settings: H37Rv CNCTC My 331/88, 504 h; procedure, shortened: as §2
[28] = system: Klebsiella pneumoniae; assay: Antibacterial activity against Klebsiella pneumoniae at highest concentration measured after 24 to 48 hrs by alamar blue dye based broth microdilution assay; assay type: functional, organism-based
[29] = system: Aspergillus fumigatus; assay: Antifungal activity against Aspergillus fumigatus ATCC 204305 at highest concentration measured after 24 to 48 hrs by alamar blue dye based broth microdilution assay; assay type: functional, organism-based
[30] = system: Candida tropicalis; assay: Antifungal activity against Candida tropicalis ATCC 750 CCM 8264 at highest concentration measured after 24 to 48 hrs by alamar blue dye based broth microdilution assay; assay type: functional, organism-based
[31] = system: Mycobacterium kansasii; assay: Antimycobacterial activity against Mycobacterium kansasii CNCTC My 235/80 after 14 days; assay type: functional; settings: CNCTC My 235/80, 336 h; procedure, shortened: as §3
[32] = system: Pseudomonas aeruginosa; assay: Antibacterial activity against Pseudomonas aeruginosa ATCC 27853 CCM 3955 at highest concentration measured after 24 to 48 hrs by alamar blue dye based broth microdilution assay; assay type: functional, organism-based

Row | Compound | IC50 [1] [µM] | MIC99 [2] [µM] | Activity [3] | MIC99 [4] [µM] | MIC99 [5] [µM] | MIC99 [6] [µM] | MIC99 [7] [µM] | Activity [8] | Activity [9] | Activity [10] | Activity [11] | viability at 48 h, 30 µM [12] [%] | MIC99 [13] [µM] | MIC99 [14] [µM] | viability at 48 h, 30 µM [15] [%] | Activity [16] | Activity [17] | Activity [18] | IC50 [19] [µM] | Activity [20] | further results
1 | CCCSc1nnc(-c2cc([N+](=O)[O-])cc([N+](=O)[O-])c2)n1Cc1ccccc1 | > 30 | 250 (≈ 99.9 µg/mL) | inactive | 250 (≈ 99.9 µg/mL) | 0.125 (≈ 0.0499 µg/mL) | 0.125 (≈ 0.0499 µg/mL) | 0.25 (≈ 0.0999 µg/mL) | inactive | inactive | inactive | inactive | 90 | 0.25 (≈ 0.0999 µg/mL) | 0.25 (≈ 0.0999 µg/mL) | 123 | inactive | inactive | inactive | > 30 | inactive | MIC99 [21]: 0.125 µM (≈ 0.0499 µg/mL); Activity [22]: inactive; Activity [23]: inactive; Activity [24]: inactive; MIC99 [25]: 0.5 µM (≈ 0.2 µg/mL); MIC99 [26]: 0.06 µM (≈ 0.024 µg/mL); MIC99 [27]: 0.125 µM (≈ 0.0499 µg/mL); Activity [28]: inactive; Activity [29]: inactive; Activity [30]: inactive; MIC99 [31]: 0.25 µM (≈ 0.0999 µg/mL); Activity [32]: inactive
2 | O=[N+]([O-])c1cc(CSc2nnc(-c3ccccc3)n2Cc2ccccc2)cc([N+](=O)[O-])c1 | > 30 | > 1000 | inactive | > 1000 | 2 (≈ 0.895 µg/mL) | 4 (≈ 1.79 µg/mL) | 2 (≈ 0.895 µg/mL) | inactive | inactive | inactive | inactive | 107 | 8 (≈ 3.58 µg/mL) | 8 (≈ 3.58 µg/mL) | 69 | inactive | inactive | inactive | > 30 | inactive | MIC99 [21]: 2 µM (≈ 0.895 µg/mL); Activity [22]: inactive; Activity [23]: inactive; Activity [24]: inactive; MIC99 [25]: 8 µM (≈ 3.58 µg/mL); MIC99 [26]: 4 µM (≈ 1.79 µg/mL); MIC99 [27]: 4 µM (≈ 1.79 µg/mL); Activity [28]: inactive; Activity [29]: inactive; Activity [30]: inactive; MIC99 [31]: 4 µM (≈ 1.79 µg/mL); Activity [32]: inactive
3 | O=[N+]([O-])c1cc(-c2nnc(SCc3ccc(Br)cc3)n2Cc2ccccc2)cc([N+](=O)[O-])c1 | > 30 | 62 (≈ 32.6 µg/mL) | inactive | 62 (≈ 32.6 µg/mL) | 0.125 (≈ 0.0658 µg/mL) | 0.25 (≈ 0.132 µg/mL) | 0.125 (≈ 0.0658 µg/mL) | inactive | inactive | inactive | inactive | 104 | 0.125 (≈ 0.0658 µg/mL) | 0.25 (≈ 0.132 µg/mL) | 110 | inactive | inactive | inactive | > 30 | inactive | MIC99 [21]: 0.125 µM (≈ 0.0658 µg/mL); Activity [22]: inactive; Activity [23]: inactive; Activity [24]: inactive; MIC99 [25]: 0.25 µM (≈ 0.132 µg/mL); MIC99 [26]: 0.125 µM (≈ 0.0658 µg/mL); MIC99 [27]: 0.25 µM (≈ 0.132 µg/mL); Activity [28]: inactive; Activity [29]: inactive; Activity [30]: inactive; MIC99 [31]: 0.25 µM (≈ 0.132 µg/mL); Activity [32]: inactive
